# According to ChEMBL document CHEMBL4689842, “EUbOPEN Chemogenomics Library wave 1” (2021):
# System: U2OS
# Test: Multiplex assay against U2OS
# Format: toxicity, cell-based
# Details: human
# Outline: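 With compound added, live cells were imaged on a CQ1 microscope at 37°C and 5% CO2; staining with Hoechst33342, BioTracker Green Microtubule Cytoskeleton Dye, MitoTracker Red and Annexin V Alexa Fluor 680 had been done at seeding. The CellPathfinder machine-learning gating scheme split cells into Hoechst high-intensity objects or normal cells, normal cells into healthy, pyknosed or fragmented nuclei, and pyknosed cells into mitotic or apoptotic. The tubulin, mitochondrial-mass and membrane-permeability phenotypes are per cents of healthy-nucleus cells.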
# [1] = 12 h, 1 µM, compound concentration 1 uM, replicate 1
# [2] = 12 h, 1 µM, compound concentration 1 uM, replicate 2
# [3] = 12 h, 10 µM, compound concentration 10 uM, replicate 1
# [4] = 12 h, 10 µM, compound concentration 10 uM, replicate 2
# [5] = 24 h, 1 µM, compound concentration 1 uM, replicate 1
# [6] = 24 h, 1 µM, compound concentration 1 uM, replicate 2
# [7] = 24 h, 10 µM, compound concentration 10 uM, replicate 1
# [8] = 24 h, 10 µM, compound concentration 10 uM, replicate 2
# [9] = 48 h, 1 µM, compound concentration 1 uM, replicate 1
# [10] = 48 h, 1 µM, compound concentration 1 uM, replicate 2
# [11] = 48 h, 10 µM, compound concentration 10 uM, replicate 1
# [12] = 48 h, 10 µM, compound concentration 10 uM, replicate 2
compound,measurement,setting,value
CCCCCNC(=N)N/N=C/c1c[nH]c2ccc(OC)cc12.O=C(O)/C=C\C(=O)O [TEGASEROD MALEATE],Population Apoptotic (%),[1],66%
same,Population Fragmented Nuclei (%),[1],12%
same,Population Healthy Nuclei (%),[1],75%
same,Population Hoechst High Intensity Objects (%),[1],8%
same,Population Membrane Permeable-Phenotype (%),[1],4%
same,Population Mitochondria Different-Phenotype (%),[1],16%
same,Population Mitotic Cells (%),[1],33%
same,Population Normal (%),[1],91%
same,Population Pyknosed Nuclei (%),[1],11%
same,Population Tubulin-Different-Phenotype (%),[1],10%
same,Total Cell Count,[1],73
same,Population Apoptotic (%),[2],20%
same,Population Healthy Nuclei (%),[2],79%
same,Population Hoechst High Intensity Objects (%),[2],3%
same,Population Mitochondria Different-Phenotype (%),[2],22%
same,Population Mitotic Cells (%),[2],80%
same,Population Normal (%),[2],96%
same,Population Pyknosed Nuclei (%),[2],8%
same,Population Tubulin-Different-Phenotype (%),[2],14%
same,Total Cell Count,[2],74
same,Population Apoptotic (%),[3],92%
same,Population Fragmented Nuclei (%),[3],36%
same,Population Healthy Nuclei (%),[3],0%
same,Population Hoechst High Intensity Objects (%),[3],12%
same,Population Membrane Permeable-Phenotype (%),[3],100%
same,Population Mitochondria Different-Phenotype (%),[3],100%
same,Population Mitotic Cells (%),[3],7%
same,Population Normal (%),[3],87%
same,Population Pyknosed Nuclei (%),[3],62%
same,Population Tubulin-Different-Phenotype (%),[3],100%
same,Total Cell Count,[3],167
same,Population Apoptotic (%),[4],100%
same,Population Fragmented Nuclei (%),[4],22%
same,Population Healthy Nuclei (%),[4],3%
same,Population Hoechst High Intensity Objects (%),[4],35%
same,Population Mitotic Cells (%),[4],0%
same,Population Normal (%),[4],64%
same,Population Pyknosed Nuclei (%),[4],73%
same,Total Cell Count,[4],64
same,Population Apoptotic (%),[5],47%
same,Population Fragmented Nuclei (%),[5],9%
same,Population Healthy Nuclei (%),[5],78%
same,Population Hoechst High Intensity Objects (%),[5],4%
same,Population Membrane Permeable-Phenotype (%),[5],6%
same,Population Mitochondria Different-Phenotype (%),[5],13%
same,Population Mitotic Cells (%),[5],52%
same,Population Normal (%),[5],95%
same,Population Pyknosed Nuclei (%),[5],12%
same,Population Tubulin-Different-Phenotype (%),[5],13%
same,Total Cell Count,[5],88
same,Population Apoptotic (%),[6],87%
same,Population Fragmented Nuclei (%),[6],10%
same,Population Healthy Nuclei (%),[6],77%
same,Population Hoechst High Intensity Objects (%),[6],5%
same,Population Membrane Permeable-Phenotype (%),[6],5%
same,Population Mitochondria Different-Phenotype (%),[6],21%
same,Population Mitotic Cells (%),[6],12%
same,Population Normal (%),[6],94%
same,Population Tubulin-Different-Phenotype (%),[6],7%
same,Total Cell Count,[6],89
same,Population Apoptotic (%),[7],85%
same,Population Fragmented Nuclei (%),[7],42%
same,Population Healthy Nuclei (%),[7],1%
same,Population Hoechst High Intensity Objects (%),[7],16%
same,Population Membrane Permeable-Phenotype (%),[7],100%
same,Population Mitochondria Different-Phenotype (%),[7],100%
same,Population Mitotic Cells (%),[7],14%
same,Population Normal (%),[7],83%
same,Population Pyknosed Nuclei (%),[7],56%
same,Population Tubulin-Different-Phenotype (%),[7],100%
same,Total Cell Count,[7],180
same,Population Apoptotic (%),[8],100%
same,Population Fragmented Nuclei (%),[8],44%
same,Population Healthy Nuclei (%),[8],26%
same,Population Hoechst High Intensity Objects (%),[8],39%
same,Population Mitotic Cells (%),[8],0%
same,Population Normal (%),[8],60%
same,Population Pyknosed Nuclei (%),[8],28%
same,Total Cell Count,[8],70
same,Population Apoptotic (%),[9],44%
same,Population Fragmented Nuclei (%),[9],7%
same,Population Healthy Nuclei (%),[9],85%
same,Population Hoechst High Intensity Objects (%),[9],3%
same,Population Membrane Permeable-Phenotype (%),[9],2%
same,Population Mitochondria Different-Phenotype (%),[9],11%
same,Population Mitotic Cells (%),[9],55%
same,Population Normal (%),[9],96%
same,Population Pyknosed Nuclei (%),[9],7%
same,Population Tubulin-Different-Phenotype (%),[9],7%
same,Total Cell Count,[9],112
same,Population Apoptotic (%),[10],35%
same,Population Fragmented Nuclei (%),[10],10%
same,Population Healthy Nuclei (%),[10],75%
same,Population Hoechst High Intensity Objects (%),[10],1%
same,Population Membrane Permeable-Phenotype (%),[10],6%
same,Population Mitochondria Different-Phenotype (%),[10],17%
same,Population Mitotic Cells (%),[10],64%
same,Population Normal (%),[10],98%
same,Population Pyknosed Nuclei (%),[10],13%
same,Population Tubulin-Different-Phenotype (%),[10],10%
same,Total Cell Count,[10],110
same,Population Apoptotic (%),[11],91%
same,Population Fragmented Nuclei (%),[11],50%
same,Population Healthy Nuclei (%),[11],1%
same,Population Hoechst High Intensity Objects (%),[11],14%
same,Population Membrane Permeable-Phenotype (%),[11],100%
same,Population Mitochondria Different-Phenotype (%),[11],100%
same,Population Mitotic Cells (%),[11],8%
same,Population Normal (%),[11],85%
same,Population Pyknosed Nuclei (%),[11],48%
same,Population Tubulin-Different-Phenotype (%),[11],100%
same,Total Cell Count,[11],260
same,Population Apoptotic (%),[12],100%
same,Population Fragmented Nuclei (%),[12],64%
same,Population Healthy Nuclei (%),[12],24%
same,Population Hoechst High Intensity Objects (%),[12],39%
same,Population Membrane Permeable-Phenotype (%),[12],90%
same,Population Mitochondria Different-Phenotype (%),[12],90%
same,Population Mitotic Cells (%),[12],0%
same,Population Normal (%),[12],60%
same,Population Pyknosed Nuclei (%),[12],11%
same,Population Tubulin-Different-Phenotype (%),[12],90%
same,Total Cell Count,[12],103
